Data reported in publication PMC2984665 (Phytochemistry, 2010).

How the values were obtained:
[1] = stability of the isolated pure compounds on storage; type: physicochemical; details: pure isolated compound; decomposition followed by discoloration and LC-MS
[2] = molecular target: serine protease chymotrypsin (Bos taurus, UniProt P00766); test: chymotrypsin chemiluminescent assay with and without detergent; type: biochemical; details: read-out: IC50, inhibition of chymotrypsin; without detergent
Summary of the method: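 Serine protease chymotrypsin, standard chemiluminescent read-out. Each test compound run in parallel without detergent and with 0.01% (v/v) Triton added, to screen for aggregation-based inhibition; IC50 derived under each condition.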

Substance	stability after isolation in pure form [1]	IC50 [2] [µM]
Sebestenoid A [Compound 1]	stable	
Sebestenoid B [Compound 2]	decomposed rapidly	
Sebestenoid C [Compound 3]	stable	33
Sebestenoid D [Compound 4]	decomposed rapidly	27
